Data: ChEMBL document CHEMBL3853323, “Small Antimicrobial Agents Based on Acylated Reduced Amide Scaffold” (J Med Chem, 2016)
Values after ≈ are worked out from the molar mass of the structure shown. Active and inactive are the calls of the source. The calls are words filed in the database; no cut-off is given here.

Experiments:
Escherichia coli [1] = experiment: Inhibition of biofilm formation in Escherichia coli ATCC 25922 at 0.6 ug/ml incubated overnight by crystal violet staining based assay; type: functional
Summary of the method: (§1)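 Overnight culture diluted 1:100 into 10% MHII broth, incubated with compound overnight at 37 °C. Growth read at OD600, then biomass stained with crystal violet; CV OD divided by growth OD and normalized to untreated control. Triplicate, mean ± STDEV.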

[2] = Cytotoxicity against human K562 cells assessed as cell viability after 24 hrs by MTT assay; type: toxicity, cell-based
Summary of the method: (§2)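 Cells seeded at 5×10^4 per well and left 12 h, then exposed 24 h to compound at 100, 50, 25, 12.5 or 6.25 μg/mL diluted in medium. Medium replaced, MTT added for 4 h, solubilized 12 h at 37 °C, A550 read; viability % = (A − Ablank)/(Acontrol − Ablank) × 100. Run at least three times.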

[3] = Selectivity ratio of IC50 for human K562 cells to MIC for methicillin-resistant Staphylococcus aureus ATCC 33591; type: ADME, cell-based
Acinetobacter baumannii [4] = experiment: Inhibition of biofilm formation in Acinetobacter baumannii at 2 ug/ml incubated overnight by crystal violet staining based assay; type: functional; summary of the method: as §1
Rattus norvegicus = experiment: Antiinflammatory activity in methicillin-resistant Staphylococcus aureus induced ventilator-associated pneumonia bearing Wistar rat model assessed as reduction in TNF-alpha levels in bronchoalveolar lavage fluid at 10 mg/kg, iv measured after 1 to 3 days by ELISA; type: functional, organism-based
Summary of the method: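 Same MRSA pneumonia rat model with 10 mg/kg i.v. tail-vein dosing. Rats were sacrificed and exsanguinated. Lungs were lavaged through a tracheal needle with 1 mL sterile PBS for six cycles. Specimens were homogenized and TNF-α was measured by ELISA.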

[5] = Selectivity ratio of IC50 for human HK2 cells to MIC for methicillin-resistant Staphylococcus aureus ATCC 33591; type: ADME, cell-based
Klebsiella pneumoniae = experiment: Antibacterial activity against Klebsiella pneumoniae ATCC 13383 after 16 to 20 hrs by two fold serial dilution method; type: functional
Summary of the method: (§3)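 MIC as lowest concentration giving complete inhibition of growth after 20 h; at least three independent experiments, each in duplicate.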

Staphylococcus aureus [6] = experiment: Bactericidal activity against methicillin-resistant Staphylococcus aureus ATCC 33591 for 10 mins to 2 hrs by time kill assay; type: functional
Summary of the method: (§4)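 MRSA grown to mid-log in TSB was diluted to 10^6 CFU/mL. […] Samples were diluted 10^2–10^4-fold and plated on TSB agar. CFU were counted after overnight incubation at 37 °C and plotted against time.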

Staphylococcus aureus [7] = experiment: Bactericidal activity against methicillin-resistant Staphylococcus aureus ATCC 33591 assessed as disruption of bacterial membrane at 25 ug/ml after 2 hrs by DAPI staining based fluorescence microscopy; type: functional
Summary of the method: (§5)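 Mid-log MRSA was exposed to compound at 37 °C for 2 h, pelleted and washed three times in PBS. Cells were stained sequentially with PI (5 µg/mL) and DAPI (10 µg/mL), 15 min each on ice in the dark. Imaged with a 100× oil objective; DAPI channel 460 nm, PI channel 620 nm.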

Staphylococcus aureus [8] = experiment: Bactericidal activity against methicillin-resistant Staphylococcus aureus ATCC 33591 at 25 to 50 ug/ml for 10 mins to 2 hrs by time kill assay; type: functional; summary of the method: as §4
Pseudomonas aeruginosa = experiment: Antibacterial activity against Pseudomonas aeruginosa ATCC 27853 after 16 to 20 hrs by two fold serial dilution method; type: functional; summary of the method: as §3
Enterococcus faecalis = experiment: Antibacterial activity against vancomycin resistant Enterococcus faecalis ATCC 700802 after 16 to 20 hrs by two fold serial dilution method; type: functional
Summary of the method: (§6)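 Broth MIC: the lowest concentration giving complete growth inhibition after 20 h. Run at least three times, in duplicate each time.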

Escherichia coli [9] = experiment: Antibacterial activity against Escherichia coli ATCC 25922 after 16 to 20 hrs by two fold serial dilution method; type: functional; summary of the method: as §3
[10] = Hemolytic activity in human RBC after 1 hr; type: ADME, cell-based, Erythrocyte; details: human red blood cells
Summary of the method: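 Fresh K2EDTA human RBCs, PBS-washed, as 5% v/v suspension mixed 1:1 with compound dilutions, 37 °C for 1 h. Supernatant after centrifugation diluted in PBS, A540 read. % hemolysis relative to 2% Triton X-100 (positive) and PBS (negative). At least three runs, each in duplicate.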

Staphylococcus aureus [11] = experiment: Antibacterial activity against methicillin-resistant Staphylococcus aureus ATCC 33591 after 16 to 20 hrs by two fold serial dilution method; type: functional; summary of the method: as §6
Staphylococcus aureus [12] = experiment: Antibacterial activity against methicillin-resistant Staphylococcus aureus induced ventilator-associated pneumonia bearing Wistar rat model assessed as reduction in lung infiltrated proinflammatory cells at 10 mg/kg, iv measured after 1 to 3 days by hematoxylin and eosin staining based light microscopy; type: functional, organism-based
Summary of the method: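 Male Wistar rats (6‒8 weeks, ~200 g) were fasted at least 12 h and given urethane 1 g/kg i.p. Pneumonia was induced by slow intratracheal injection of 100 μL PBS with 2×10^5 CFU/mL MRSA under mechanical ventilation. Compound was given at 10 mg/kg i.v. via tail vein. H&E-stained lung sections were scored for neutrophil infiltration and alveolar integrity over time, five random sections each.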

[13] = Cytotoxicity against human HK2 cells assessed as cell viability after 24 hrs by MTT assay; type: toxicity, cell-based, HK-2; summary of the method: as §2
Acinetobacter baumannii [14] = experiment: Inhibition of biofilm formation in Acinetobacter baumannii at 0.6 ug/ml incubated overnight by crystal violet staining based assay; type: functional; summary of the method: as §1
[15] = test system: Staphylococcus epidermidis; experiment: Antibacterial activity against methicillin-resistant Staphylococcus epidermidis RP62A after 16 to 20 hrs by two fold serial dilution method; type: functional; summary of the method: as §6
Escherichia coli [16] = experiment: Inhibition of biofilm formation in Escherichia coli ATCC 25922 at 2 ug/ml incubated overnight by crystal violet staining based assay; type: functional; summary of the method: as §1
Staphylococcus aureus [17] = experiment: Antibacterial activity against methicillin-resistant Staphylococcus aureus ATCC 33591 at 0.5 times MIC after 14 passages; type: functional
Summary of the method: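 Resistance passaging: the starting MIC was measured as in the MIC assay. Bacteria from the 1/2 MIC well seeded the next day's assay. Repeated daily for 14 passages.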

Staphylococcus aureus [18] = experiment: Bactericidal activity against methicillin-resistant Staphylococcus aureus ATCC 33591 assessed as disruption of bacterial membrane at 25 ug/ml after 2 hrs by propidium iodide staining based fluorescence microscopy; type: functional; summary of the method: as §5

NCCCC[C@H](N)C(=O)N[C@@H](Cc1ccccc1)CN(CC(=O)NCC12CC3CC(CC(C3)C1)C2)C(=O)CC12CC3CC(CC(C3)C1)C2
inhibition at 0.6 µg/mL (Escherichia coli [1]): > 50% | IC50 at 24 h [2]: 83.2 µg/mL (≈ 126 µM) | selectivity ratio [3]: > 50 | inhibition (Acinetobacter baumannii [4]): Active | Activity (Rattus norvegicus): Active | selectivity ratio [5]: > 50 | MIC (Klebsiella pneumoniae): 6.25 µg/mL (≈ 9.47 µM) | Activity (Staphylococcus aureus [6]): Dose-dependent effect | Activity (Staphylococcus aureus [7]): Active | Activity (Staphylococcus aureus [8]): Active | MIC (Pseudomonas aeruginosa): 6.25 µg/mL (≈ 9.47 µM) | MIC (Enterococcus faecalis): 6.25 µg/mL (≈ 9.47 µM) | MIC (Escherichia coli [9]): 3.12 µg/mL (≈ 4.73 µM) | HC50 at 1 h [10]: 85 µg/mL | MIC (Staphylococcus aureus [11]): 1.56 µg/mL (≈ 2.36 µM) | Activity (Staphylococcus aureus [12]): Active | IC50 at 24 h [13]: 86.3 µg/mL (≈ 131 µM) | inhibition at 0.6 µg/mL (Acinetobacter baumannii [14]): > 50% | MIC [15]: 3.12 µg/mL (≈ 4.73 µM) | inhibition (Escherichia coli [16]): Active | Activity (Staphylococcus aureus [17]): Active | Activity (Staphylococcus aureus [18]): Active
